Activity calls are given as the source filed them. No cut-off for these calls is given here.

Series [1] has as its system U-87 MG. Briefly: Cytotoxicity against human U87MG cells assessed as cell viability at 100 uM incubated for 24 hrs by WST-1 assay (reference value: 97 %). Format: functional, U-87MG ATCC. Conditions: read-out: Activity.
In series [2] the test system is LN-229. The series can be described thus: Cytotoxicity against human LN229 cells assessed as cell viability at 100 uM incubated for 24 hrs by WST-1 assay (reference value: 91 %). As to conditions: LN-229, 24 h, read-out: Activity. The class given is functional. On the technique in general: Tetrazolium assays rely on reduction of a dye to a coloured formazan, in cell work by metabolically active cells.

The nature of series [3]: Cytotoxicity against mouse 3T3 cells assessed as cell viability incubated for 24 hrs by WST-1 assay (reference value: 57 %). Format: cell-based. Conditions: NIH3T3 cells, read-out: Activity.
Series [4] in a line: Drug uptake in human U87MG cells at 50 uM measured upto 4 hrs by ICP-MS analysis. The class given is ADME, cell-based. As to conditions: u-87mg atcc. In outline:
(§1)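 Cellular boron accumulation was measured by ICP-MS as boron concentration (ppm) at time points over the incubation, up to 4 h. Mouse 3T3 cells served as the normal reference for the tumor/normal (T/N) ratio.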

A short description of series [5]: Drug uptake in human LN229 cells at 50 uM measured upto 4 hrs by ICP-MS analysis. The class given is ADME, cell-based. Conditions: ln-229, 4 h. In outline: as §1
Series [6] relates to U-87 MG. Briefly: Effect on LAT-1 expression in human U87MG cells at 50 uM incubated for 2 hrs by Western blot analysis. Conditions: U-87MG ATCC. The class given is functional, cell-based. In outline:
(§2)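 Western blot for LAT-1 protein in the three cell lines after 2 h incubation with the derivatives. Primary antibodies: LAT-1 (1:2500) and α-tubulin (1:5000) as loading reference. Qualitative comparison of expression level.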

Series [7] has as its system LN-229. Briefly: Effect on LAT-1 expression in human LN229 cells at 50 uM incubated for 2 hrs by Western blot analysis. Format: functional, cell-based. In outline:
as §2

The test system of another series is NIH3T3. The series can be described thus: Downregulation of LAT-1 expression in mouse 3T3 cells at 50 uM incubated for 2 hrs by Western blot analysis. The class given is functional, cell-based. Put shortly: as §2
In general terms: Immunoblotting shows a protein as a band on a membrane.

Series [8] is described as follows: Drug uptake in human U87MG cells at 50 uM incubated for 2 hrs by ICP-MS analysis. Format: ADME, cell-based. As to conditions: u-87mg atcc.
Series [9] in a line: Drug uptake in human LN229 cells at 50 uM incubated for 1 hr by ICP-MS analysis. Format: ADME, cell-based. Conditions: ln-229, 1 h.
Series [10] is described as follows: Ratio of drug uptake in human U87MG cells to drug uptake in mouse 3T3 cells measured up to 4 hrs. The class given is ADME, cell-based.
Series [11] is described as follows: Ratio of drug uptake in human LN229 cells to drug uptake in mouse 3T3 cells measured at 1 hr. The class given is ADME, cell-based.
Series [12] relates to U-87 MG. Briefly: Cytotoxicity against human U87MG cells assessed as cell viability at 50 uM incubated for 1 hr followed by neutron irradiation for 3 mins by WST-1 assay. The class given is functional, cell-based. Conditions: U-87MG ATCC.
Series [13] concerns LN-229. Briefly: Cytotoxicity against human LN229 cells assessed as cell viability at 50 uM incubated for 1 hr followed by neutron irradiation for 3 mins by WST-1 assay. Format: functional, cell-based.
Series [14] is described as follows: Aqueous solubility of compound. Format: physicochemical. As to conditions: buffer.
A short description of series [15]: Ratio of drug uptake in human LN229 cells to drug uptake in mouse 3T3 cells measured up to 4 hrs. The class given is ADME, cell-based.

In the case of `COC(=O)C(Cc1c[nH]c2ccc(B3OC(C)(C)C(C)(C)O3)cc12)NC(C)=O` (configuration not stated), the viability at 100 µM in the series with U-87 MG [1] was 66.2%; in the series with LN-229 [2] it was 69.9%. In addition, the viability at 24 h in series [3] came out at 60.2%. The Drug uptake entry in series [4] and in series [5] was “Not Active” throughout. The outcome with U-87 MG [6] and in the series on LN-229 [7] was inactive. Also, in the series with NIH3T3, the outcome was Active.
For the molecule `COC(=O)C(Cc1cn(C(=O)OC(C)(C)C)c2ccc(B3OC(C)(C)C(C)(C)O3)cc12)N(C(=O)OC(C)(C)C)C(=O)OC(C)(C)C` (configuration not stated), the viability at 100 µM in the series on U-87 MG [1] is 67.4%; in the series on LN-229 [2], 60.7%. In addition, the viability at 24 h in series [3] worked out at 60.2%. The Drug uptake result is “Active” in series [4], “Active” in series [5], 300 ppm in series [8] and 450 ppm in series [9]. Besides, the Ratio is given as > 5 in series [10], > 9.66 in series [11] and > 5 in [15]. The outcome in the series on U-87 MG [12], with LN-229 [13] and in the series on NIH3T3 was Active. In addition, the result in the series with U-87 MG [6] and with LN-229 [7] was inactive. The solubility entry in [14] is given as “Insoluble”.
For `COC(=O)C(Cc1cn(C(=O)OC(C)(C)C)c2ccc(B3OC(C)(C)C(C)(C)O3)cc12)N(C(C)=O)C(=O)OC(C)(C)C` (configuration not stated), the viability at 100 µM was 70.2% in the series on U-87 MG [1] and 70.8% with LN-229 [2]. The viability at 24 h in [3] stood at 63.6%. The figures for the Drug uptake entry in [4], in [5] and in series [8] were “Active”, “Active” and 300 ppm, respectively. Further, the outcome in the series on U-87 MG [12] and with LN-229 [13] was Active. Also, in series [14], the solubility result is recorded as “Insoluble”.
As for `COC(=O)C(N)Cc1c[nH]c2ccc(B3OC(C)(C)C(C)(C)O3)cc12` (configuration not stated), the viability at 100 µM was determined as 65.8% in the series with U-87 MG [1] and 67.3% in the series with LN-229 [2]. Also, in series [3], the viability at 24 h is 53%. Besides, the Drug uptake result in series [4] and in [5] was “Not Active” each time. Also, the outcome in the series with U-87 MG [6] and in the series with LN-229 [7] was inactive. The outcome in the series on NIH3T3 was Active.
For the molecule `N[C@@H](Cc1ccc(B(O)O)cc1)C(=O)O`, the figures for the viability at 100 µM in the series on U-87 MG [1] and in the series with LN-229 [2] were 67% and 79.6%, respectively. For the same molecule, in series [3], the viability at 24 h was 110%. The Drug uptake in series [9] is on record as < 50 ppm. The Ratio in series [11] is 2.3. The result in the series with U-87 MG [12], in the series on LN-229 [13] and with NIH3T3 was Active. In addition, the outcome in the series with U-87 MG [6] and in the series on LN-229 [7] was inactive.
Consider `COC(=O)C(Cc1cn(C(=O)OC(C)(C)C)c2cc(B3OC(C)(C)C(C)(C)O3)ccc12)N(C(=O)OC(C)(C)C)C(=O)OC(C)(C)C` (configuration not stated), for which the viability at 100 µM in the series with U-87 MG [1] was 60.1%; with LN-229 [2] it was 53.2%. In [3], the viability at 24 h came out at 63.6%. Also, the Drug uptake in [4] and in series [5] was 300 ppm each time. Further, the Ratio in series [10] and in series [15] was > 5 throughout. The result in the series with U-87 MG [12], with LN-229 [13] and in the series on NIH3T3 was Active. Moreover, the outcome with U-87 MG [6] and in the series with LN-229 [7] was inactive. Moreover, the solubility entry in [14] is on record as “Insoluble”.
On to `COC(=O)C(Cc1c(B2OC(C)(C)C(C)(C)O2)[nH]c2c(B3OC(C)(C)C(C)(C)O3)cccc12)N=[N+]=[N-]` (configuration not stated), for which the viability at 100 µM in the series with U-87 MG [1] amounted to 61.3%; in the series on LN-229 [2] it was 57.2%. Moreover, the viability at 24 h in [3] turned out to be 66.6%.
